Experimental data from ChEMBL document CHEMBL1142195, “A novel nonnucleoside analogue that inhibits human immunodeficiency virus type 1 isolates resistant to current nonnucleoside reverse transcriptase inhibitors” (Antimicrob Agents Chemother, 2007).
pEC50: −log10 of the molar value.

Key:
Format in all cases: functional, organism-based
[1] = system: Human immunodeficiency virus 1; test: Antiviral activity against HIV1 isolate with RT K103N-V108I-A98G mutation
Procedure, shortened: (§1)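 VSV-G-pseudotyped pNL4-3.Luc.R−E− molecular clones carrying the RT mutations, single-round infection of HeLa-JC53 cells (15,000/well) at MOI 0.03. Compounds serially diluted 1:4 in DMSO then in phenol red-free DMEM with 2% FBS, final DMSO 0.2%. Incubated 48 h at 37°C, 5% CO2. Luciferase read-out by chemiluminescence gives the EC50. Fold change is relative to wt virus, mean of two tests.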

[2] = system: Human immunodeficiency virus 1; test: Antiviral activity against HIV1 isolate with RT K103N-F227L mutation; procedure, shortened: as §1
[3] = system: Human immunodeficiency virus 1; test: Antiviral activity against HIV1 isolate V106I-Y188L mutant
[4] = system: Human immunodeficiency virus 1; test: Antiviral activity against HIV1 isolate with RT K103N-K101Q mutation; procedure, shortened: as §1
[5] = system: Human immunodeficiency virus 1; test: Antiviral activity against HIV1 isolate with RT K101E mutant; procedure, shortened: as §1
[6] = system: Human immunodeficiency virus 1; test: Antiviral activity against HIV1 isolate with RT K103N-P225H mutation; procedure, shortened: as §1
[7] = system: Human immunodeficiency virus 1; test: Antiviral activity against HIV1 isolate with RT Y188L mutation; procedure, shortened: as §1
[8] = system: Human immunodeficiency virus 1; test: Antiviral activity against HIV1 isolate with RT K103N-Y181C mutation; procedure, shortened: as §1
[9] = system: Human immunodeficiency virus 1; test: Antiviral activity against HIV1 isolate with RT A98G mutation; procedure, shortened: as §1
[10] = system: Human immunodeficiency virus 1; test: Antiviral activity against wild type HIV1
[11] = system: Human immunodeficiency virus 1; test: Antiviral activity against HIV1 isolate with RT K103N-K101Q-P225H mutation; procedure, shortened: as §1
[12] = system: Human immunodeficiency virus 1; test: Antiviral activity against HIV1 isolate with RT K103N-Y188L mutation; procedure, shortened: as §1
[13] = system: Human immunodeficiency virus 1; test: Antiviral activity against HIV1 isolate with RT Y181C mutation; procedure, shortened: as §1
[14] = system: Human immunodeficiency virus 1; test: Antiviral activity against HIV1 isolate with RT K103N mutation; procedure, shortened: as §1
[15] = system: Human immunodeficiency virus 1; test: Antiviral activity against HIV1 isolate with RT K103N-V108I-P225H mutation; procedure, shortened: as §1
[16] = system: Human immunodeficiency virus 1; test: Antiviral activity against HIV1 isolate with RT K103N-V108I mutation; procedure, shortened: as §1
[17] = system: Human immunodeficiency virus 1; test: Antiviral activity against HIV1 isolate with RT K103N-L100I mutation; procedure, shortened: as §1
[18] = system: Human immunodeficiency virus 1; test: Antiviral activity against HIV1 isolate with RT G190A mutation; procedure, shortened: as §1
[19] = system: Human immunodeficiency virus 1; test: Antiviral activity against HIV1 isolate with RT V106I mutation; procedure, shortened: as §1
[20] = system: Human immunodeficiency virus 1; test: Antiviral activity against HIV1 isolate with RT G190S mutation; procedure, shortened: as §1

**Q.** With O=C1Nc2ccc(Cl)cc2[C@@](C#CC2CC2)(C(F)(F)F)O1 [EFAVIRENZ] as the compound, how does the pEC50 [1] read?
**A.** 7.17

**Q.** And the pEC50 [2]?
**A.** 8.65

**Q.** What about the pEC50 [3] of the same compound?
**A.** 6.87

**Q.** What about the pEC50 [4] of the same compound?
**A.** 7.90

**Q.** And the pEC50 [5]?
**A.** 9.13

**Q.** And the pEC50 [6]?
**A.** 7.46

**Q.** What about the pEC50 [7] of the same compound?
**A.** 7.61

**Q.** And the pEC50 [8]?
**A.** 8.37

**Q.** And the pEC50 [9]?
**A.** 9.19

**Q.** What about the pEC50 [10] of the same compound?
**A.** 9.77

**Q.** And the pEC50 [11]?
**A.** 7.11

**Q.** What about the pEC50 [12] of the same compound?
**A.** < 5.60

**Q.** And the pEC50 [13]?
**A.** 9.48

**Q.** And the pEC50 [14]?
**A.** 8.56

**Q.** And the pEC50 [15]?
**A.** 7.11

**Q.** And the pEC50 [16]?
**A.** 8.06

**Q.** What about the pEC50 [17] of the same compound?
**A.** 6.59

**Q.** And the pEC50 [18]?
**A.** 9.32

**Q.** What about the pEC50 [19] of the same compound?
**A.** 9.57

**Q.** And the pEC50 [20]?
**A.** 7.85
